Measured values taken from ChEMBL document CHEMBL1240422, “Design, synthesis and biological evaluation of 3,5-diaryl-isoxazoline/isoxazole-pyrrolobenzodiazepine conjugates as potential anticancer agents” (2010).

Legend:
Assay type in all cases: functional
[1] = test system: CCRF-CEM; test: Anticancer activity against human CCRF-CEM cells after 48 hrs by SRB assay
[2] = test system: HL-60(TB); test: Anticancer activity against human HL-60(TB) cells after 48 hrs by SRB assay; settings: HL-60, 48 h
[3] = test system: K562; test: Anticancer activity against human K562 cells after 48 hrs by SRB assay; settings: K562, 48 h
[4] = test system: MOLT-4; test: Anticancer activity against human MOLT4 cells after 48 hrs by SRB assay; settings: MOLT-4, 48 h
[5] = test system: RPMI-8226; test: Anticancer activity against human RPMI8226 cells after 48 hrs by SRB assay; settings: RPMI-8226, 48 h
[6] = test system: SR; test: Anticancer activity against human SR cells after 48 hrs by SRB assay
[7] = test system: A549; test: Anticancer activity against human A549 cells after 48 hrs by SRB assay; settings: A549, 48 h
Outline: (§1)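 Grown in RPMI 1640 with 10% FBS and 2 mM L-glutamine at 37 °C, 5% CO2. Seeded at densities set by doubling time, then preincubated 24 h. Continuous 48 h drug exposure at four concentrations (0.1, 1, 10, 100), triplicate wells. Fixed with cold TCA (final 10%) at 4 °C, 60 min. Stained with 0.4% SRB in 1% acetic acid, eluted with 10 mM Tris base, read at 540/690 nm. Percent growth versus control wells.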

[8] = test system: EKVX; test: Anticancer activity against human EKVX cells after 48 hrs by SRB assay
[9] = test system: HOP-62; test: Anticancer activity against human HOP62 cells after 48 hrs by SRB assay; settings: HOP-62, 48 h; outline: as §1
[10] = test system: HOP-92; test: Anticancer activity against human HOP92 cells after 48 hrs by SRB assay; settings: HOP-92, 48 h
[11] = test system: NCI-H226; test: Anticancer activity against human NCI-H226 cells after 48 hrs by SRB assay; settings: NCI-H226, 48 h
[12] = test system: NCI-H23; test: Anticancer activity against human NCI-H23 cells after 48 hrs by SRB assay; settings: NCI-H23, 48 h
[13] = test system: NCI-H322M; test: Anticancer activity against human NCI-H322M cells after 48 hrs by SRB assay
[14] = test system: NCI-H460; test: Anticancer activity against human NCI-H460 cells after 48 hrs by SRB assay; settings: NCI-H460, 48 h
[15] = test system: NCI-H522; test: Anticancer activity against human NCI-H522 cells after 48 hrs by SRB assay; settings: NCI-H522, 48 h
[16] = test system: COLO 205; test: Anticancer activity against human COLO205 cells after 48 hrs by SRB assay; settings: COLO 205, 48 h; outline: as §1
[17] = test system: HCC 2998; test: Anticancer activity against human HCC2998 cells after 48 hrs by SRB assay; settings: HCC 2998, 48 h
[18] = test system: HCT-116; test: Anticancer activity against human HCT116 cells after 48 hrs by SRB assay; settings: HCT-116, 48 h
[19] = test system: HCT-15; test: Anticancer activity against human HCT15 cells after 48 hrs by SRB assay; settings: HCT-15, 48 h
[20] = test system: HT-29; test: Anticancer activity against human HT-29 cells after 48 hrs by SRB assay; settings: HT-29, 48 h
[21] = test system: KM12; test: Anticancer activity against human KM12 cells after 48 hrs by SRB assay; settings: KM12, 48 h
[22] = test system: SW-620; test: Anticancer activity against human SW620 cells after 48 hrs by SRB assay; settings: SW-620, 48 h
[23] = test system: SF-268; test: Anticancer activity against human SF268 cells after 48 hrs by SRB assay; settings: SF-268, 48 h
[24] = test system: SF-539; test: Anticancer activity against human SF539 cells after 48 hrs by SRB assay; settings: SF-539, 48 h
[25] = test system: SNB-19; test: Anticancer activity against human SNB19 cells after 48 hrs by SRB assay; settings: SNB-19, 48 h
[26] = test system: SNB-75; test: Anticancer activity against human SNB75 cells after 48 hrs by SRB assay; settings: SNB-75, 48 h
[27] = test system: U-251; test: Anticancer activity against human U251 cells after 48 hrs by SRB assay; settings: U-251, 48 h
[28] = test system: LOX IMVI; test: Anticancer activity against human LOXIMVI cells after 48 hrs by SRB assay
[29] = test system: Malme-3M; test: Anticancer activity against human MALME-3M cells after 48 hrs by SRB assay
[30] = test system: M14; test: Anticancer activity against human M14 cells after 48 hrs by SRB assay; settings: M14, 48 h
[31] = test system: SK-MEL-2; test: Anticancer activity against human SK-MEL-2 cells after 48 hrs by SRB assay; settings: SK-MEL-2, 48 h
[32] = test system: IGROV-1; test: Anticancer activity against human IGROV1 cells after 48 hrs by SRB assay; settings: IGROV-1, 48 h
[33] = test system: OVCAR-3; test: Anticancer activity against human OVCAR-3 cells after 48 hrs by SRB assay; settings: OVCAR-3, 48 h
[34] = test system: OVCAR-4; test: Anticancer activity against human OVCAR4 cells after 48 hrs by SRB assay; settings: OVCAR-4, 48 h
[35] = test system: OVCAR-5; test: Anticancer activity against human OVCAR5 cells after 48 hrs by SRB assay; settings: OVCAR-5, 48 h
[36] = test system: OVCAR-8; test: Anticancer activity against human OVCAR8 cells after 48 hrs by SRB assay; settings: OVCAR-8, 48 h
[37] = test system: SK-OV-3; test: Anticancer activity against human SKOV3 cells after 48 hrs by SRB assay; settings: SK-OV-3, 48 h
[38] = test system: 786-0; test: Anticancer activity against human 786-0 cells after 48 hrs by SRB assay; settings: 786-0, 48 h
[39] = test system: A498; test: Anticancer activity against human A498 cells after 48 hrs by SRB assay; settings: A498, 48 h
[40] = test system: ACHN; test: Anticancer activity against human ACHN cells after 48 hrs by SRB assay
[41] = test system: CAKI-1; test: Anticancer activity against human Caki1 cells after 48 hrs by SRB assay; settings: CAKI-1, 48 h
[42] = test system: RXF 393; test: Anticancer activity against human […] cells after 48 hrs by SRB assay; settings: RXF 393, 48 h
[43] = test system: SN12C; test: Anticancer activity against human SN12C cells after 48 hrs by SRB assay
[44] = test system: TK-10; test: Anticancer activity against human TK10 cells after 48 hrs by SRB assay; settings: TK-10, 48 h
[45] = test system: UO-31; test: Anticancer activity against human UO31 cells after 48 hrs by SRB assay; settings: UO-31, 48 h
[46] = test system: MCF7; test: Anticancer activity against human MCF7 cells after 48 hrs by SRB assay; settings: MCF7, 48 h; outline: as §1
[47] = test system: MDA-MB-231; test: Anticancer activity against human MDA-MB-231 cells after 48 hrs by SRB assay; settings: MDA-MB-231, 48 h
[48] = Anticancer activity against human Hs 578T cells after 48 hrs by SRB assay
[49] = test system: MDA-MB-435; test: Anticancer activity against human MDA-MB-435 cells after 48 hrs by SRB assay; settings: MDA-MB-435, 48 h
[50] = test system: BT-549; test: Anticancer activity against human BT549 cells after 48 hrs by SRB assay; settings: BT-549, 48 h
[51] = test system: T47D; test: Anticancer activity against human T47D cells after 48 hrs by SRB assay
[52] = test system: MDA-MB-468; test: Anticancer activity against human MDA-MB-468 cells after 48 hrs by SRB assay; settings: MDA-MB-468, 48 h
[53] = test system: DU-145; test: Anticancer activity against human DU145 cells after 48 hrs by SRB assay; settings: DU-145, 48 h
[54] = test system: PC-3; test: Anticancer activity against human PC3 cells after 48 hrs by SRB assay; settings: PC-3, 48 h; outline: as §1
[55] = test system: SK-MEL-28; test: Anticancer activity against human SK-MEL-28 cells after 48 hrs by SRB assay; settings: SK-MEL-28, 48 h
[56] = test system: SK-MEL-5; test: Anticancer activity against human SK-MEL-5 cells after 48 hrs by SRB assay; settings: SK-MEL-5, 48 h
[57] = test system: UACC-257; test: Anticancer activity against human UACC257 cells after 48 hrs by SRB assay; settings: UACC-257, 48 h
[58] = test system: UACC-62; test: Anticancer activity against human UACC62 cells after 48 hrs by SRB assay; settings: UACC-62, 48 h

COc1ccc(C2CC(c3cc(OC)c(OC)c(OC)c3)=NO2)cc1OCCCCOc1cc2c(cc1OC)C(=O)N1CCC[C@H]1C=N2 (stereo partly drawn)
GI50 [1]: 1410 nM | GI50 [2]: 1900 nM | GI50 [3]: 1260 nM | GI50 [4]: 1850 nM | GI50 [5]: 1430 nM | GI50 [6]: 1120 nM | GI50 [7]: 2330 nM | GI50 [8]: 3680 nM | GI50 [9]: 1680 nM | GI50 [10]: 2470 nM | GI50 [11]: 1670 nM | GI50 [12]: 1830 nM | GI50 [13]: 3460 nM | GI50 [14]: 1850 nM | GI50 [15]: 610 nM | GI50 [16]: 1960 nM | GI50 [17]: 1580 nM | GI50 [18]: 1700 nM | GI50 [19]: 2270 nM | GI50 [20]: 2750 nM | GI50 [21]: 1740 nM | GI50 [22]: 1550 nM | GI50 [23]: 1890 nM | GI50 [24]: 1800 nM | GI50 [25]: 1960 nM | GI50 [26]: 1710 nM | GI50 [27]: 1730 nM | GI50 [28]: 1470 nM | GI50 [29]: 2880 nM | GI50 [30]: 1730 nM | GI50 [31]: 2030 nM | GI50 [32]: 1570 nM | GI50 [33]: 1940 nM | GI50 [34]: 2070 nM | GI50 [35]: 3130 nM | GI50 [36]: 2550 nM | GI50 [37]: 3370 nM | GI50 [38]: 1570 nM | GI50 [39]: 1720 nM | GI50 [40]: 2410 nM | GI50 [41]: 3090 nM | GI50 [42]: 1390 nM | GI50 [43]: 1580 nM | GI50 [44]: 3510 nM | GI50 [45]: 2090 nM | GI50 [46]: 1750 nM | GI50 [47]: 1150 nM | GI50 [48]: 1100 nM | GI50 [49]: 3540 nM | GI50 [50]: 1230 nM | GI50 [51]: 1310 nM | GI50 [52]: 1340 nM | GI50 [53]: 320 nM | GI50 [54]: 320 nM | GI50 [55]: 2070 nM | GI50 [56]: 1470 nM | GI50 [57]: 2330 nM | GI50 [58]: 1520 nM
